Test results from ChEMBL document CHEMBL1127430, “Novel zinc chelators which inhibit the binding of HIV-EP1 (HIV enhancer binding protein) to NF-kappa B recognition sequence” (J Med Chem, 1994).

Experiments:
[1] = molecular target: Zinc finger protein 40 (Homo sapiens) (UniProt P15822); assay: Inhibition of human DNA binding to HIV-EP1 (enhancer binding protein) at 1.0 mM concentration
[2] = molecular target: Zinc finger protein 40 (Homo sapiens) (UniProt P15822); conditions: 4.0 mM
[3] = molecular target: Zinc finger protein 40 (Homo sapiens) (UniProt P15822); assay: Inhibition of human DNA binding to HIV-EP1 (enhancer binding protein) at 0.01 mM concentration
[4] = molecular target: Zinc finger protein 40 (Homo sapiens) (UniProt P15822); assay: Inhibition of human DNA binding to HIV-EP1 (enhancer binding protein) at 0.1 mM concentration
[5] = molecular target: Zinc finger protein 40 (Homo sapiens) (UniProt P15822); assay: Inhibition of human DNA binding to HIV-EP1 (enhancer binding protein) at 0.4 mM concentration
[6] = molecular target: Zinc finger protein 40 (Homo sapiens) (UniProt P15822); assay: Inhibition of human DNA binding to HIV-EP1 (enhancer binding protein) at 0.7 mM concentration
[7] = molecular target: Zinc finger protein 40 (Homo sapiens) (UniProt P15822); assay: Inhibition of human DNA binding to HIV-EP1 (enhancer binding protein) at 0.7 mM concentration and 0.7 mM of ZnSO4
Method in brief: (§1)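 Same HIV-EP1 κB-site binding assay: protein with ligand and poly(dI-dC), 30 min at room temperature, in H2O-CH3OH (96:4), then labelled κB oligonucleotide. ZnSO4 at the stated level was introduced either during or after the ligand inhibition reaction. Read-out is percentage of HIV-EP1 bound to DNA.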

[8] = molecular target: Zinc finger protein 40 (Homo sapiens) (UniProt P15822); assay: Inhibition of human DNA binding to HIV-EP1 (enhancer binding protein) at 0.7 mM concentration and 2.1 mM of ZnSO4; method in brief: as §1
[9] = molecular target: Zinc finger protein 40 (Homo sapiens) (UniProt P15822); assay: Inhibition of human DNA binding to HIV-EP1 (enhancer binding protein) at 0.05 mM concentration

Sequence of Zinc finger protein 40 (Homo sapiens) (P15822 whole entry, looked up): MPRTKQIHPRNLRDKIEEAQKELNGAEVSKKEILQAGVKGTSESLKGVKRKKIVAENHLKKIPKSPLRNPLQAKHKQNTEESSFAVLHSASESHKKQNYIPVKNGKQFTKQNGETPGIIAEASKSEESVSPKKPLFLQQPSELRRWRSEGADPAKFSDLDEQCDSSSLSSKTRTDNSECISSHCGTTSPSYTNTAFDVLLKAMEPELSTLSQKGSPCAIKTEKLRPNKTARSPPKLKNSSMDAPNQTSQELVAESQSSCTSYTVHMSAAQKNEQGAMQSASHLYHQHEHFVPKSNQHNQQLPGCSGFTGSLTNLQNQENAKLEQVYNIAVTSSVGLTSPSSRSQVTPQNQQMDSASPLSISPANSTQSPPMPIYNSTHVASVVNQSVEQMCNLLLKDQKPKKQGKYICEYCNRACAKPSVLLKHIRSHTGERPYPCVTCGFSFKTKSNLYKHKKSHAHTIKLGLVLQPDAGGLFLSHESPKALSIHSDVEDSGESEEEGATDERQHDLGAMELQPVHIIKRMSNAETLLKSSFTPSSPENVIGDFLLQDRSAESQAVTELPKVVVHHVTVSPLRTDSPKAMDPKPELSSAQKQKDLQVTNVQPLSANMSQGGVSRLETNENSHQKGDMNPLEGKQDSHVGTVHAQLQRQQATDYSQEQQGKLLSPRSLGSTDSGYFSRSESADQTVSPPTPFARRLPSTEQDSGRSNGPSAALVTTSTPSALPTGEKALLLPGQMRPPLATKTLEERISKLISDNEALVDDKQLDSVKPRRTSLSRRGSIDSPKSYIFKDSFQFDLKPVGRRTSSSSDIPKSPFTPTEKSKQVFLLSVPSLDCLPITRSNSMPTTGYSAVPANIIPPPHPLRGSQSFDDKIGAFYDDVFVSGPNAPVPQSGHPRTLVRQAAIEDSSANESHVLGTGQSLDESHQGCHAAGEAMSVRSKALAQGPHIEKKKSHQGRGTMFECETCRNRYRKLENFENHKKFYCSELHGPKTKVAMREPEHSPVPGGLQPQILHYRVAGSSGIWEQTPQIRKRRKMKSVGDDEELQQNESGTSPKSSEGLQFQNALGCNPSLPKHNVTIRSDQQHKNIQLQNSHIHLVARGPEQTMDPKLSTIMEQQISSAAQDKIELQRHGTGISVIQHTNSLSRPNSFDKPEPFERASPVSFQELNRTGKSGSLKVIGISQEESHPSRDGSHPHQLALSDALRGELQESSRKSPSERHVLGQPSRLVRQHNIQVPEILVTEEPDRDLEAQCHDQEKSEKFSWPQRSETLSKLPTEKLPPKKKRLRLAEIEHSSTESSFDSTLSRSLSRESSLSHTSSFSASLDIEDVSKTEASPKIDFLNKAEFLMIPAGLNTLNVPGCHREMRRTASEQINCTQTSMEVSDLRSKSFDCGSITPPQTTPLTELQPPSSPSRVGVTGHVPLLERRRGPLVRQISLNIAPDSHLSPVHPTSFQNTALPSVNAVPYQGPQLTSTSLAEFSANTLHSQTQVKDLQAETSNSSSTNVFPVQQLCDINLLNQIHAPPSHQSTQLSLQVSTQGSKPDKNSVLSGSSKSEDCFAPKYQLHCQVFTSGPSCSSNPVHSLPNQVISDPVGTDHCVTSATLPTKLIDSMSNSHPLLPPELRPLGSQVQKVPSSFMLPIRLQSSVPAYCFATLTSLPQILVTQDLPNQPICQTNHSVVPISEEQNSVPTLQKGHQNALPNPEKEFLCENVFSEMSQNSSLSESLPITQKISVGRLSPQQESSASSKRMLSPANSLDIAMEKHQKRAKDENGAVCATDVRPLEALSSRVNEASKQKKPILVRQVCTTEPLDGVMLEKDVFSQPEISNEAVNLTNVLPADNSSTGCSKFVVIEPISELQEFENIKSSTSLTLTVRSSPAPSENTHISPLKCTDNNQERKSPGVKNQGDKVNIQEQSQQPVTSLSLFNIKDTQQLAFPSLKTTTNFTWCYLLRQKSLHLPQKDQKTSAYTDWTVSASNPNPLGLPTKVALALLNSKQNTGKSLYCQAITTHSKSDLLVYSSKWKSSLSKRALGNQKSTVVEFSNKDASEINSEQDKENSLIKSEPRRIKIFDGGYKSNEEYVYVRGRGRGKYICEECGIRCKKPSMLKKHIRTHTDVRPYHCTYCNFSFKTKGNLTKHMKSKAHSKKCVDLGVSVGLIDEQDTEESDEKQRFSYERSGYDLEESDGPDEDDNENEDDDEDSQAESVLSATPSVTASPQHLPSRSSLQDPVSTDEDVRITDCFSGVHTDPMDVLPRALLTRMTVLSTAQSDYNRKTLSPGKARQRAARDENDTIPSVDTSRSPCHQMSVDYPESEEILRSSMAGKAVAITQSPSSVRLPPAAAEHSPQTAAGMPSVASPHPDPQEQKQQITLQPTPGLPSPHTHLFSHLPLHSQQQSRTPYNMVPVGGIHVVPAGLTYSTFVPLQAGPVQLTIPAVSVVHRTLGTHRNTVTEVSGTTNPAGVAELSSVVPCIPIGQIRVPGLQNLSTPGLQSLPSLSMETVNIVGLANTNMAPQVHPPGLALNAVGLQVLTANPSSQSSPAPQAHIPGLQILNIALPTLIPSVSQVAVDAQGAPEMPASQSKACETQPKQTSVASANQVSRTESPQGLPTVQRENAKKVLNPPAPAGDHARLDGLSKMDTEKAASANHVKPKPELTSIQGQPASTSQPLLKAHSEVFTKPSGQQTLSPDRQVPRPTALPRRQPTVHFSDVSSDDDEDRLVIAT

SMILES | Binding [1] [%] | Binding [2] [%] | Binding [3] [%] | Binding [4] [%] | Binding [5] [%] | Binding [6] [%] | Binding [7] [%] | Binding [8] [%] | Binding [9] [%]
O=C(O)CN(CCN(CC(=O)O)CC(=O)O)CC(=O)O | 33 | 16 | – | – | – | – | – | – | –
COC(=O)[C@H](Cc1c[nH]cn1)NCc1cc(N(C)C)cc(CN[C@@H](Cc2c[nH]cn2)C(=O)OC)n1 | 0 | – | 100 | 68 | 4 | 0 | 100 | 100 | 81
